The record followed here is PubChem BioAssay.

Broadly, the inhibition is the relative decrease from the control value, in per cent.

Active and inactive are the calls of the source.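 The calls were made as follows, unless noted: active = inhibition at or above 50% at 10 µM; inactive = inhibition below 50%.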

Assay [1] in a line: inhibitors of TNFa-induced NFkB p65 translocation, primary screen, imaging, HUVEC, MLSMR starter and 10KST1 sets (AID 438;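 active = inhibition above 20% together with a positive visual image hit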;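 also: compound added about 3h40 before a 20 min TNFalpha stimulation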;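 as to inhibition: signal is the nuclear over cytoplasmic p65 intensity ratio per well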). The conditions noted are these: HUVEC TNFa-induced p65 nuclear translocation; cell count: measured here: nuclei count (cytotoxicity indicator), at 2.08 µM; inhibition: at 2 µM, stronger effect = higher value, 0% TNFa-plus-vehicle, 100% no-TNFa wells.
A short description of assay [2]: inhibitors of mutant huntingtin aggregation, primary screen, imaging, exon1htt(103Q)mCFP cells, high-content imaging (AID 483;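 active = visual image review flags a hit and inhibition of aggregation exceeds 20%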;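 also: compound exposure lasted 3 days before fixation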;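 as to nuclei count: percent of the per-plate median nuclei count of sample wells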). The conditions noted are these: exon1htt(103Q)mCFP cell line, aggregate imaging, at 2 µM; inhibition of aggregation: stronger effect = higher value; nuclei count: measured here: cell count, toxicity.
Assay [3] is described as follows: inhibitors of E-selectin induction by TNFa, primary screen, imaging, HUVEC, immunofluorescence, MLSMR starter and 10KST1 sets (AID 487;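 active = visually confirmed hit in the image check and inhibition above 20%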;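 as to inhibition: signal is fraction of cell area covered by stained E-selectin grains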;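 as to nuclei count: 100% = median nuclei count of all wells on the same plate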). The conditions noted are these: HUVEC TNFalpha-induced E-selectin immunofluorescence imaging, at 2 µM; inhibition: stronger effect = higher value; nuclei count: measured here: cell number, toxicity.
Assay [4] has as its target Voltage-gated potassium channel subunit beta-2 (Rattus norvegicus) (UniProt P62483). In words: KvBeta enzyme negative modulators, primary screen, biochemical, NADPH fluorescence (AID 622;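 active = fluorescence slope higher than the sample average by over 3 SD, cut at about -0.22 in these data, passing the limit was not always enough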;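 also: slope of raw intensity against log time taken from 70 to 1610 s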). As to conditions: recombinant KvBeta, 4-cyanobenzaldehyde reduction, at 10 µM, stronger effect = higher value.
Assay [5] has the same target. Kind of assay: KvBeta positive modulators, primary screen, biochemical, NADPH fluorescence (AID 623;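 active = NADPH fluorescence slope more negative than the mean of all samples by about 3 SD, 99.7% confidence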;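 also: fluorescence intensity change per second fitted from 20 to 320 s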). The conditions noted are these: Recombinant KvBeta, NADPH fluorescence decrease slope, 10 min; at 10 µM; stronger effect = lower value.
Assay [6] addresses Muscarinic acetylcholine receptor M4 (Homo sapiens) (UniProt P08173). Kind of assay: compounds altering M4/GIRK thallium flux, either direction, primary screen, M4 allosteric agonist project, cell-based, HEK293 M4/GIRK, BTC-AM (AID 625;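 active = fluorescence slope after compound addition differing from the mean of all tested samples at 99.7% confidence, mostly higher but some lower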;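 also: thallium influx through GIRK channels coupled to M4 in HEK293 cells with BTC-AM dye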). As to conditions: at 10 µM, actives lie on both sides. The essentials: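 assay system = HEK293 cells with M4 receptor and GIRK channels | medium = pH 7.3 thallium assay buffer | doses = 10 µM final, single point | timing = cells overnight at 37 °C, BTC-AM loading 1 h, reads 2 min total | signal = BTC-AM fluorescence, 1 Hz kinetic reads | read-out = post-addition slope, 15–24 s, of baseline-normalized fluorescence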

Assay [7] can be described thus: inhibitors of Sendai virus-induced IRF3 signaling, primary screen, TLR/RLR signaling modifier project, cell-based, Sendai virus stimulus, luciferase, 10K MLSCN set (AID 602276).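 Also: firefly luciferase from ISG56 promoter only with Renilla not read in this screen; 0% = Sendai virus plus DMSO and 100% = medium plus DMSO without virus.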 The conditions noted are these: HEK293 RL24 IRF3 luciferase reporter, at 10 µM, stronger effect = higher value. (In a reporter assay the amount or activity of a reporter protein is the signal.)
Assay [8] can be described thus: inhibitors of poly I:C-induced TLR3 signaling, primary screen, cell-based, poly I:C stimulus, luciferase, 10K MLSCN set (AID 602277;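 active = inhibition of the reporter signal at or above 50%; inactive = inhibition below 50%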). As to conditions: HEK293-TLR3 RL24 IRF3 luciferase reporter, at 10 µM, stronger effect = higher value.

Sequence of Voltage-gated potassium channel subunit beta-2 (Rattus norvegicus) (P62483 whole entry, looked up): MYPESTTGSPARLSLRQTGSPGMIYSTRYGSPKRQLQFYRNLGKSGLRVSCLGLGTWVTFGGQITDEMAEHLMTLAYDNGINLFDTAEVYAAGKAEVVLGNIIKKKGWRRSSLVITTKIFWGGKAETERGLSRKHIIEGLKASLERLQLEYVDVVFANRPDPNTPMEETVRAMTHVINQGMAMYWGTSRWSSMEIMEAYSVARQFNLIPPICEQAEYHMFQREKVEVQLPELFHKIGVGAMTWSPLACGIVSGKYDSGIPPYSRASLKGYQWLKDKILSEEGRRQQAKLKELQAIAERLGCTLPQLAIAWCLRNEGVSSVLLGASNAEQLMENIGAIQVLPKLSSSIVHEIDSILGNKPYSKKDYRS
Sequence of Muscarinic acetylcholine receptor M4 (Homo sapiens) (P08173 whole entry, looked up): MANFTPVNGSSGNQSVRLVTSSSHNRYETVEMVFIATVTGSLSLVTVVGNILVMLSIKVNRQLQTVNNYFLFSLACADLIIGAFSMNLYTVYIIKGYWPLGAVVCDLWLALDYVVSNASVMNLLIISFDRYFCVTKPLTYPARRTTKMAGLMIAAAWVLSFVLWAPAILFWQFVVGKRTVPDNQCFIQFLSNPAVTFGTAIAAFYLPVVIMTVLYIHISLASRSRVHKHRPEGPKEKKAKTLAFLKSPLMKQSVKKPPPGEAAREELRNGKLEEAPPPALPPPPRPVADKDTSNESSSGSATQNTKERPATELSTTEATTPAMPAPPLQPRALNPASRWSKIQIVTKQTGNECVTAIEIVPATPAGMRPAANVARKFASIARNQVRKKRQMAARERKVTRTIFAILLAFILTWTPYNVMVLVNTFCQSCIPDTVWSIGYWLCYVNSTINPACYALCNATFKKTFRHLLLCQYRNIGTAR

Consider `Cc1cc(S(=O)(=O)n2cnc3ccccc32)c(C)cc1Cl`, for which, in assay [1], the cell count is 449. Also, the inhibition is -11.9% (inactive) in assay [1], 8% (inactive) in assay [3], 1.42% (inactive) in assay [7] and 14.8% (inactive) in assay [8]. In addition, the inhibition of aggregation in assay [2] is 25.3% (inactive). The results for the nuclei count in assay [2] and in assay [3] were 78% and 113%, respectively. Besides, the fluorescence slope in assay [4] is -0.473 (inactive); in assay [6], 0.00564 (inactive). In addition, the NADPH fluorescence slope in assay [5] was 1.7e-06 (inactive).

`CC(C)Oc1ccc(C2C(C(=O)c3ccco3)=C(O)C(=O)N2CCCN(C)C)cc1` (stereo not given): the cell count in assay [1] is 694. Also, the inhibition in assay [1] was -5.2% (inactive); in assay [3], -16.4% (inactive); in assay [7] it was 13.1% (inactive); in assay [8], 8.15% (inactive). Also, the inhibition of aggregation in assay [2] is 17.7% (inactive). Moreover, the figures for the nuclei count in assay [2] and in assay [3] were 80.9% and 112%, respectively. The fluorescence slope was -0.476 (inactive) in assay [4] and 0.00376 (inactive) in assay [6]. Besides, the NADPH fluorescence slope in assay [5] was -0.000237 (inactive).

As to `O=C(CCn1c(=O)sc2ccccc21)Nc1cccnc1`, in assay [1], the cell count is 572. In addition, the inhibition in assay [1] is -7.6% (inactive); in assay [3], -11.2% (inactive); in assay [7], 8.62% (inactive); in assay [8], 10.8% (inactive). Besides, the inhibition of aggregation in assay [2] is 20.2% (inactive). Also, the nuclei count in assay [2] worked out at 81.9%; in assay [3], 110%. Moreover, the values for the fluorescence slope in assay [4] and in assay [6] were -0.443 (inactive) and 0.00603 (inactive), respectively. Besides, the NADPH fluorescence slope in assay [5] is 0.000131 (inactive).

In the case of `O=C(c1ccccc1)c1ccc(N2CCOCC2)c(NC(=O)c2ccco2)c1`, in assay [1], the cell count was 318. Moreover, the inhibition is -13% (inactive) in assay [1], -23.2% (inactive) in assay [3], 14.1% (inactive) in assay [7] and 17.3% (inactive) in assay [8]. Besides, the inhibition of aggregation in assay [2] is -8.7% (inactive). Besides, the nuclei count was determined as 114% in assay [2] and 119% in assay [3]. Besides, the fluorescence slope in assay [4] is -0.421 (inactive); in assay [6], 0.0062 (inactive). In addition, the NADPH fluorescence slope in assay [5] is 1e-05 (inactive).

Take `CCC(c1nnc(SCC(=O)NCC2CCCO2)n1Cc1ccccc1)N(C)C` (stereo not given): in assay [1], the cell count was 414. Besides, the inhibition in assay [1] was -5.7% (inactive); in assay [3], -136% (inactive); in assay [7] it was 21% (inactive); in assay [8] it was 25.8% (inactive). Further, in assay [2], the inhibition of aggregation is 0.8% (inactive). The nuclei count in assay [2] is 52.5%; in assay [3] it was 110%. The fluorescence slope in assay [4] was -0.508 (inactive); in assay [6], 0.00548 (inactive). For the same molecule, the NADPH fluorescence slope in assay [5] is -2.1e-05 (inactive).

As to `CC(C)Oc1cccc(-c2cc(C(=O)N3CCN(S(C)(=O)=O)CC3)c3ccccc3n2)c1`, in assay [1], the cell count came out at 638. The inhibition is 11.6% (inactive) in assay [1], -49% (inactive) in assay [3], -23% (inactive) in assay [7] and -35.2% (inactive) in assay [8]. Moreover, the inhibition of aggregation in assay [2] was 11.2% (inactive). Further, the nuclei count in assay [2] is 108%; in assay [3], 95%. Also, the fluorescence slope is -0.454 (inactive) in assay [4] and 0.00711 (inactive) in assay [6]. For the same molecule, the NADPH fluorescence slope in assay [5] was 2e-05 (inactive).

On to `CN(CCC#N)C(=O)COC(=O)c1ccc(Cl)c(S(N)(=O)=O)c1`, for which the cell count in assay [1] was 426. Besides, the inhibition in assay [1] was -2.2% (inactive); in assay [3], -96.3% (inactive); in assay [7], 16.3% (inactive); in assay [8], 25.4% (inactive). Besides, the inhibition of aggregation in assay [2] was 17.6% (inactive). Moreover, the nuclei count is 58.5% in assay [2] and 102% in assay [3]. The fluorescence slope was -0.539 (inactive) in assay [4] and 0.00521 (inactive) in assay [6]. In addition, the NADPH fluorescence slope in assay [5] is -5.1e-05 (inactive).

Turning to `O=C(O)c1ccccc1C(=O)Nc1ccccc1`, the cell count in assay [1] was 476. The inhibition was -6% (inactive) in assay [1], -88.4% (inactive) in assay [3], 5.22% (inactive) in assay [7] and 8.4% (inactive) in assay [8]. In addition, the inhibition of aggregation in assay [2] was -8.6% (inactive). In addition, the nuclei count in assay [2] was 82.7%; in assay [3], 143%. Besides, the figures for the fluorescence slope in assay [4] and in assay [6] were -0.5 (inactive) and 0.00478 (inactive), respectively. The NADPH fluorescence slope in assay [5] is -0.000287 (inactive).

`CCCCc1cc(=O)oc2cc(C)cc(OC(C)C(=O)O)c12` (stereo not given): the cell count in assay [1] was determined as 452. Further, the inhibition was -2.1% (inactive) in assay [1], -39.6% (inactive) in assay [3], 5.95% (inactive) in assay [7] and 21.5% (inactive) in assay [8]. Further, the inhibition of aggregation in assay [2] is -5.4% (inactive). The values for the nuclei count in assay [2] and in assay [3] were 110% and 134%, respectively. The fluorescence slope in assay [4] is -0.0718 (inactive); in assay [6], 0.00603 (inactive). Moreover, the NADPH fluorescence slope in assay [5] is -1e-05 (inactive).

Regarding `Cc1nc2ccccc2c(=O)n1NC(=O)c1ccc(F)cc1Cl`, in assay [1], the cell count is 302. In addition, the inhibition in assay [1] is 5% (inactive); in assay [3] it was 21.5% (inactive); in assay [7] it was 10.8% (inactive); in assay [8] it was 8.86% (inactive). Further, the inhibition of aggregation in assay [2] is 9.2% (inactive). For the same molecule, the nuclei count in assay [2] came out at 87.5%; in assay [3], 70.3%. In addition, the figures for the fluorescence slope in assay [4] and in assay [6] were -0.483 (inactive) and 0.00433 (inactive), respectively. The NADPH fluorescence slope in assay [5] was -2.3e-05 (inactive).

As to `Cc1cccc(OCC(=O)Nc2ccccc2N2CCN(C(=O)C(C)C)CC2)c1C`, the cell count in assay [1] is 232. The inhibition in assay [1] was -21.4% (inactive); in assay [3] it was -26.3% (inactive); in assay [7], 15.5% (inactive); in assay [8], 25.9% (inactive). Besides, the inhibition of aggregation in assay [2] is 6% (inactive). Also, the figures for the nuclei count in assay [2] and in assay [3] were 73.8% and 68.6%, respectively. In addition, the fluorescence slope in assay [4] was -0.585 (inactive); in assay [6], 0.00511 (inactive). Besides, in assay [5], the NADPH fluorescence slope was -2.3e-05 (inactive).

As to `O=C1c2ccccc2C(=O)N1OCc1ccccc1`, the cell count in assay [1] stood at 457. The inhibition is -6% (inactive) in assay [1], -71.8% (inactive) in assay [3], 16.6% (inactive) in assay [7] and 21.5% (inactive) in assay [8]. Further, the inhibition of aggregation in assay [2] was 13.7% (inactive). For the same molecule, the nuclei count in assay [2] stood at 80.1%; in assay [3] it was 126%. For the same molecule, the fluorescence slope in assay [4] was -0.608 (inactive); in assay [6] it was 0.00373 (inactive). In assay [5], the NADPH fluorescence slope was -3.7e-05 (inactive).

With `O=C(O)Cn1cc2c(n1)CCCC2`, the cell count in assay [1] was found to be 638. The inhibition in assay [1] was 0.2% (inactive); in assay [3], 13.9% (inactive); in assay [7], 9.43% (inactive); in assay [8], 8.73% (inactive). Moreover, the inhibition of aggregation in assay [2] is -7.3% (inactive). Besides, the nuclei count in assay [2] came out at 104%; in assay [3], 114%. Also, the fluorescence slope was -0.395 (inactive) in assay [4] and 0.00644 (inactive) in assay [6]. Further, the NADPH fluorescence slope in assay [5] was 6.4e-05 (inactive).

On to `Cc1csc(NC(=O)c2sc3nc(-c4cccs4)ccc3c2N)n1`, for which, in assay [1], the cell count stood at 340. The inhibition was -1.9% (inactive) in assay [1], -5.9% (inactive) in assay [3], -19.2% (inactive) in assay [7] and -115% (inactive) in assay [8]. In assay [2], the inhibition of aggregation was 30.2% (inactive). The nuclei count worked out at 68.7% in assay [2] and 90.5% in assay [3]. In addition, the fluorescence slope in assay [4] was -0.0131 (active); in assay [6], 0.0189 (active). In addition, the NADPH fluorescence slope in assay [5] is 2.9e-06 (inactive).

As for `Cc1ccc(C(=O)CSc2nnc(-c3cccnc3)n2N)cc1`, the cell count in assay [1] came out at 614. Besides, the inhibition is -20.3% (inactive) in assay [1], 5.4% (inactive) in assay [3], -0.185% (inactive) in assay [7] and 51.1% (active) in assay [8]. The inhibition of aggregation in assay [2] was -15.4% (inactive). Moreover, the nuclei count turned out to be 89.2% in assay [2] and 95.7% in assay [3]. Also, the fluorescence slope is -0.534 (inactive) in assay [4] and 0.00446 (inactive) in assay [6]. Besides, the NADPH fluorescence slope in assay [5] was -5.6e-05 (inactive).
